Our source for the Activity, inhibition of growth and IC50 values is ChEMBL document CHEMBL3217467, “A structure-activity relationship study on multi-heterocyclic molecules: two linked thiazoles are required for cytotoxic activity” (Medchemcomm, 2013).

Calls of active or inactive are those of the source. The rule behind the calls is not given here.

For test [1], the system named is HCT-116. Nature of the test: Induction of apoptosis in human HCT116 cells assessed as plasma membrane budding at 10 uM after 24 hrs by Hoechst 33342 staining based microscopic analysis. It counts as functional, cell-based. In a few lines:
(§1)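 HCT 116 cells were plated at 20,000 per dish 24 h before treatment, then given 10 μM compound or 1% (v/v) DMSO control for 24 h. They were fixed in 1.5% glutaraldehyde in PBS for 1 h, washed with PBS, stained with 5 μg/ml Hoechst 33342 and imaged by confocal microscopy.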

For test [2], the system named is HCT-116. As to the kind of experiment: Induction of apoptosis in human HCT116 cells assessed as chromatin condensation at 10 uM after 24 hrs by Hoechst 33342 staining based microscopic analysis. It counts as functional, cell-based. In a few lines:
as §1

In test [3] the test system is HCT-116. Nature of the test: Cytotoxicity against human HCT116 cells assessed as growth inhibition at 40 uM after 72 hrs by CCK8 assay. The test is classed as functional. The note with it: HCT-116, 72 h, read-out: GI. In a few lines:
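HCT-116 cells seeded at 3000/well in DMEM with 10% FBS and allowed 24 h at 37°C in CO2. They were then treated 72 h at a single 40 uM concentration, with media-only and 1% DMSO controls. Fresh serum-free medium plus CCK-8 was added for 1 h at 37°C, and absorbance read at 450 nm as % cell survival.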
For orientation: Tetrazolium assays rely on reduction of a dye to a coloured formazan, in cell work by metabolically active cells.

The test system of test [4] is HCT-116. Nature of the test: Induction of apoptosis in human HCT116 cells assessed as intact plasma membranes at 10 uM after 24 hrs by Hoechst 33342 staining based microscopic analysis. The test is classed as functional, cell-based. The method, boiled down:
as §1

Test [5] deals with HCT-116. As to the kind of experiment: Cytotoxicity against human HCT116 cells assessed as growth inhibition after 72 hrs by CCK8 assay. It counts as functional, cell-based. The conditions noted are these: HCT-116, 72 h. The method, boiled down: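 HCT-116 cells seeded at 3000/well in DMEM with 10% FBS and left 24 h to adhere at 37°C in CO2. They were then exposed for 72 h to 1, 2, 5, 10, 20, 30 and 40 μM, with 1% DMSO and media-only controls. Readout was CCK-8 reduction, 1 h, absorbance at 450 nm. IC50 was taken from log concentration versus % survival curves; three experiments, quadruplicate points.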

Test [6] relates to HCT-116. As to the kind of experiment: Induction of apoptosis in human HCT116 cells assessed as cell shrinkage and nuclear condensation at 10 uM after 24 hrs by Hoechst 33342 staining based microscopic analysis. The test is classed as functional. In a few lines: as §1
Test [7] has as its system HCT-116. As to the kind of experiment: Induction of apoptosis in human HCT116 cells assessed as nuclear condensation at 10 uM after 24 hrs by Hoechst 33342 staining based microscopic analysis. It counts as functional. The method, boiled down: as §1

For `CCOC(=O)c1csc(-c2csc(-c3csc([C@@H](NC(=O)OC(C)(C)C)[C@@H](C)OC(C)(C)C)n3)n2)n1`, the outcome in the test with HCT-116 [1] was inactive. Further, the result with HCT-116 [2] and in the test on HCT-116 [4] was Active. In the test on HCT-116 [3], the inhibition of growth at 40 µM was over 50%. In addition, in the test with HCT-116 [5], the concentration for half-maximal inhibition (IC50) (as a rule, the midpoint of a concentration-inhibition curve) worked out at 26.5 µM. Also, the Activity in the test with HCT-116 [6] amounted to 30%.

As to `COC(=O)c1nc(-c2csc(-c3csc(-c4csc(-c5csc([C@@H](NC(=O)OC(C)(C)C)[C@@H](C)OC(C)(C)C)n5)n4)n3)n2)oc1-c1ccccc1`, the inhibition of growth at 40 µM with HCT-116 [3] was over 50%. The IC50 in the test with HCT-116 [5] turned out to be 18.7 µM.

Turning to `CCOC(=O)c1csc(-c2coc(-c3coc([C@@H](NC(=O)OC(C)(C)C)[C@@H](C)OC(C)(C)C)n3)n2)n1`, the result with HCT-116 [1] was inactive. Besides, the outcome in the test on HCT-116 [2] and with HCT-116 [4] was Active. In addition, the Activity with HCT-116 [7] came to 12%.

For `COC(=O)c1coc(-c2coc([C@@H](NC(=O)OC(C)(C)C)[C@@H](C)OC(C)(C)C)n2)n1`, the concentration for half-maximal inhibition (IC50) in the test with HCT-116 [5] was over 100 µM.

With `COC(=O)c1nc(-c2csc(-c3csc(-c4coc(-c5coc([C@@H](NC(=O)OC(C)(C)C)[C@@H](C)OC(C)(C)C)n5)n4)n3)n2)oc1-c1ccccc1`, the inhibition of growth at 40 µM in the test on HCT-116 [3] was over 50%. Besides, the IC50 in the test with HCT-116 [5] came out at 18.2 µM.

Take `CCOC(=O)c1csc(-c2csc([C@@H](NC(=O)OC(C)(C)C)[C@@H](C)OC(C)(C)C)n2)n1`: in the test on HCT-116 [3], the inhibition of growth at 40 µM was over 50%. The IC50 in the test with HCT-116 [5] is 19.4 µM.
